The values that follow come from ChEMBL document CHEMBL1123829, “Resolved cis-10-hydroxy-4-n-propyl-1,2,3,4,4a,5,6,10b- octahydrobenzo[f]quinoline : central serotonin stimulating properties” (1987).

Active and inactive are the calls of the source. The calls are words filed in the database; no cut-off is given here.

The species entered for experiment [1] is Rattus norvegicus. The experiment can be described thus: Compound was tested for Dopa accumulation in hemispheres (brain) of reserpinized rat; I = Inactive. The format is functional, organism-based.
The species entered for experiment [2] is Rattus norvegicus. Description: Compound was tested for Dopa accumulation in corpus striatum(brain) of reserpinized rat; I = Inactive. Type of experiment: functional, organism-based.
The species entered for experiment [3] is Rattus norvegicus. The experiment can be described thus: Compound was tested for Dopa accumulation in limbic system(brain) of reserpinized rat; I = Inactive. The format is functional, organism-based.
Experiment [4] has as its system Rattus norvegicus. Description: Compound was tested for 5-HTP accumulation in hemispheres (brain) of reserpinized rat; A partial agonistic response at a dose of 50 uM/kg. Type of experiment: functional, organism-based. As to conditions: filed as partial agonist.
Experiment [5] deals with Rattus norvegicus. Description: Compound was tested for Dopa accumulation in hemispheres (brain) of reserpinized rat; A partial agonistic response at a dose of 50 uM/kg. The format is functional, organism-based. As to conditions: filed as partial agonist.
Experiment [6] deals with Rattus norvegicus. The experiment can be described thus: Compound was tested for Dopa accumulation in corpus striatum(brain) of reserpinized rat; A partial agonistic response at a dose of 25 uM/kg. As to conditions: filed as partial agonist. Type of experiment: functional, organism-based.
Experiment [7] concerns Rattus norvegicus. Description: Compound was tested for 5-HTP accumulation in corpus striatum(brain) of reserpinized rat; A partial agonistic response at a dose of 25 uM/kg. The format is functional, organism-based. The following applies: filed as partial agonist.
For experiment [8], the system named is Rattus norvegicus. The experiment can be described thus: Compound was tested for 5-HTP accumulation in limbic system(brain) of reserpinized rat; A partial agonistic response at a dose of 12.5 uM/kg. Type of experiment: functional, organism-based. As to conditions: filed as partial agonist.
In experiment [9] the test system is Rattus norvegicus. Description: Compound was tested for Dopa accumulation in limbic system(brain) of reserpinized rat; A partial agonistic response at a dose of 12.5 uM/kg. Type of experiment: functional, organism-based. The following applies: filed as partial agonist.
The species named for experiment [10] is Rattus norvegicus. The experiment can be described thus: Compound was tested for 5-HTP accumulation in corpus striatum (brain) of reserpinized rat. The format is functional. Summed up:
(§1)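 Male Sprague-Dawley rats (200–300 g), pretreated with reserpine in glacial acetic acid/5.5% glucose. Compounds were given sc in saline at neutral pH. 5-HTP in striatum, limbic system or hemispheres was measured by HPLC with electrochemical detection. Dose-response curves used 4–6 dose levels per substance and region, with 95% confidence limits by modified probit analysis.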

Experiment [11] is filed under the species Rattus norvegicus. Description: Compound was tested for Dopa accumulation in limbic system (brain) of reserpinized rat; I = Inactive. The format is functional, organism-based.
For experiment [12], the species on record is Rattus norvegicus. Description: Compound was tested for 5-HTP accumulation in hemispheres (brain) of reserpinized rat. Type of experiment: functional. Summed up:
as §1

Experiment [13] is filed under the species Rattus norvegicus. Description: Compound was tested for 5-HTP accumulation in limbic system (brain) of reserpinized rat. The format is functional. The essentials:
as §1

The species named for experiment [14] is Rattus norvegicus. The experiment can be described thus: Compound was tested for 5-HTP accumulation in limbic system(brain) of reserpinized rat. Type of experiment: functional. The essentials: as §1
Experiment [15] is filed under the species Rattus norvegicus. The experiment can be described thus: Compound was tested for 5-HTP accumulation in corpus striatum(brain) of reserpinized rat. The format is functional. The essentials: as §1
For experiment [16], the species on record is Rattus norvegicus. The experiment can be described thus: Compound was tested for 5-HTP accumulation in hemispheres (brain) of reserpinized rat; I = Inactive. The format is functional. Summed up:
as §1

For experiment [17], the species on record is Rattus norvegicus. Description: Compound was tested for 5-HTP accumulation in corpus striatum(brain) of reserpinized rat. The format is functional. Summed up:
as §1

For experiment [18], the species on record is Rattus norvegicus. The experiment can be described thus: Compound was tested for 5-HTP accumulation in limbic system(brain) of reserpinized rat. The format is functional. The essentials: as §1
The species entered for experiment [19] is Rattus norvegicus. The experiment can be described thus: Compound was tested for 5-HTP accumulation in hemispheres (brain) of reserpinized rat. Type of experiment: functional. The essentials:
as §1

The term ED50 denotes the dose that gives a 50% effect, or the effect in half of the subjects. As for `CCCN1CCCC2c3c(O)cccc3CCC21` (stereo in doubt) [listing 1 of 2 here], the ED50 result in the experiment listed under Rattus norvegicus [1], in the experiment listed under Rattus norvegicus [2] and in the experiment filed under Rattus norvegicus [3] was “inactive” in each case.
For the compound `CCCN1CCCC2c3c(O)cccc3CCC21` (centres undefined), the ED50 entry in the experiment with Rattus norvegicus [4], with Rattus norvegicus [5], with Rattus norvegicus [6], in the experiment with Rattus norvegicus [7], in the experiment with Rattus norvegicus [8] and in the experiment with Rattus norvegicus [9] was “Partial agonist” throughout.
On to `CCCN1CCCC2c3c(O)cccc3CCC21` (stereo in doubt; 4) [listing 1 of 2 here], for which the ED50 result in the experiment filed under Rattus norvegicus [1], in the experiment filed under Rattus norvegicus [2] and in the experiment listed under Rattus norvegicus [3] was “inactive” in each case.
On to `CCCN(CCC)[C@@H]1CCc2cccc(O)c2[C@@H]1C`, for which the ED50 result in the experiment listed under Rattus norvegicus [1], in the experiment listed under Rattus norvegicus [2] and in the experiment listed under Rattus norvegicus [11] was “inactive” in each case. In addition, the ED50 in the experiment listed under Rattus norvegicus [10] stood at 0.04 µmol/kg; in the experiment listed under Rattus norvegicus [12], 0.09 µmol/kg; in the experiment listed under Rattus norvegicus [13], 0.09 µmol/kg.
For `CCCN1CCCC2c3c(O)cccc3CCC21` (stereo in doubt; 4) [listing 2 of 2 here], the ED50 was 3.4 µmol/kg in the experiment listed under Rattus norvegicus [14], 3.4 µmol/kg in the experiment listed under Rattus norvegicus [15] and 4.5 µmol/kg in the experiment filed under Rattus norvegicus [16].
For `CCCN1CCCC2c3c(O)cccc3CCC21` (stereo in doubt) [listing 2 of 2 here], the ED50 in the experiment filed under Rattus norvegicus [17] was 3.63 µmol/kg; in the experiment filed under Rattus norvegicus [18] it was 2.57 µmol/kg; in the experiment filed under Rattus norvegicus [19], 3.47 µmol/kg.
